Laboratory results taken from ChEMBL document CHEMBL1687778, “Genetic determinants involved in the susceptibility of Pseudomonas aeruginosa to beta-lactam antibiotics” (2010).
Converted amounts (≈) assume the structure as drawn.

Columns and labels:
Pseudomonas aeruginosa [1] = test: Antimicrobial activity against Pseudomonas aeruginosa PA14 PA14_06490 harboring mutation in hypothetical protein by Etest method; assay type: functional
Procedure, shortened: (§1)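 Overnight LB cultures (37°C) diluted in sterile 0.85% NaCl to about 1 × 10^7 CFU/ml. 100 µl spread on Mueller-Hinton agar, one Etest strip per plate, 18 h at 37°C. Ceftazidime, imipenem and meropenem tested. Wild-type PA14 plate included in each set. Each mutant verified in triplicate.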

Pseudomonas aeruginosa [2] = test: Antimicrobial activity against Pseudomonas aeruginosa PA14 PA5443 harboring uvrD mutant gene by Etest method; assay type: functional
Procedure, shortened: (§2)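 Etest MIC. Overnight LB cultures at 37°C were diluted in sterile 0.85% NaCl to about 1 × 10^7 CFU/ml. 100 µl was spread on Mueller-Hinton agar, one strip was placed per plate, and plates were incubated at 37°C for 18 h. Equal cell numbers were seeded per plate, and results were verified in triplicate. PA14 wild type was included in each set as a susceptibility control.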

Pseudomonas aeruginosa [3] = test: Antimicrobial activity against Pseudomonas aeruginosa PA14 PA4527 harboring pilC mutant gene by Etest method; assay type: functional; procedure, shortened: as §2
Pseudomonas aeruginosa [4] = test: Antimicrobial activity against Pseudomonas aeruginosa PA14 PA2128 harboring cupA1 mutant gene by Etest method; assay type: functional; procedure, shortened: as §1
Pseudomonas aeruginosa [5] = test: Antimicrobial activity against Pseudomonas aeruginosa PA14 PA5288 harboring glnK mutant gene by Etest method; assay type: functional; procedure, shortened: as §2
[6] = test system: Pseudomonas aeruginosa PA14; test: Activity of Beta-lactamase in Pseudomonas aeruginosa PA14 PA4020 harboring complemented mpl mutant gene assessed as nitrocefin hydrolysis per mg of protein by spectrophotometry
Procedure, shortened: (§3)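 Cells grown to OD600 1.0, pelleted and resuspended in 0.1 M KH2PO4-Na2HPO4 pH 7.0. Crude extract made by two freeze-thaw cycles plus sonication on ice. β-Lactamase read as absorbance change at 485 nm with 50 µM nitrocefin in the same pH 7.0 phosphate buffer. Extract protein measured by BCA against a bovine serum albumin standard.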

[7] = test system: Pseudomonas aeruginosa PAO1; test: Activity of Beta-lactamase in Pseudomonas aeruginosa PAO1 PA4020 harboring mpl mutant gene assessed as nitrocefin hydrolysis per mg of protein by spectrophotometry; procedure, shortened: as §3
Pseudomonas aeruginosa [8] = test: Antimicrobial activity against Pseudomonas aeruginosa PA14 PA0958 harboring oprD mutant gene by Etest method; assay type: functional; procedure, shortened: as §1
[9] = test system: Pseudomonas aeruginosa PAO1; test: Activity of wild type Pseudomonas aeruginosa PAO1 Beta-lactamase assessed as nitrocefin hydrolysis per mg of protein by spectrophotometry; procedure, shortened: as §3
Pseudomonas aeruginosa [10] = test: Antimicrobial activity against Pseudomonas aeruginosa PA14 PA3721 harboring nalC mutant gene by Etest method; assay type: functional; procedure, shortened: as §2
[11] = test system: Pseudomonas aeruginosa PA14; test: Activity of Beta-lactamase in Pseudomonas aeruginosa PA14 PA4522 harboring ampD mutant gene assessed as nitrocefin hydrolysis per mg of protein by spectrophotometry; procedure, shortened: as §3
Pseudomonas aeruginosa [12] = test: Antimicrobial activity against Pseudomonas aeruginosa PA14 PA3141 harboring wbpM mutant gene by Etest method; assay type: functional; procedure, shortened: as §1
[13] = test system: Pseudomonas aeruginosa PAO1; test: Activity of Beta-lactamase in Pseudomonas aeruginosa PAO1 PA4522 harboring ampD mutant gene assessed as nitrocefin hydrolysis per mg of protein by spectrophotometry; procedure, shortened: as §3
[14] = test system: Pseudomonas aeruginosa PA14; test: Activity of wild type Pseudomonas aeruginosa PA14 Beta-lactamase assessed as nitrocefin hydrolysis per mg of protein by spectrophotometry; procedure, shortened: as §3
[15] = test system: Pseudomonas aeruginosa PA14; test: Activity of Beta-lactamase in Pseudomonas aeruginosa PA14 PA4109 harboring ampR mutant gene assessed as nitrocefin hydrolysis per mg of protein by spectrophotometry; procedure, shortened: as §3
Pseudomonas aeruginosa [16] = test: Antimicrobial activity against Pseudomonas aeruginosa PA14 PA4748 harboring tpiA mutant gene by Etest method; assay type: functional; procedure, shortened: as §2
Pseudomonas aeruginosa [17] = test: Antimicrobial activity against wild type Pseudomonas aeruginosa PA14 by Etest method; assay type: functional; procedure, shortened: as §2
Pseudomonas aeruginosa [18] = test: Antimicrobial activity against Pseudomonas aeruginosa PA14 PA3259 harboring mutation in conserved hypothetical protein by Etest method; assay type: functional; procedure, shortened: as §2
Pseudomonas aeruginosa [19] = test: Antimicrobial activity against Pseudomonas aeruginosa PA14 PA1011 harboring mutation in putative lipoprotein by Etest method; assay type: functional; procedure, shortened: as §1
Pseudomonas aeruginosa [20] = test: Antimicrobial activity against Pseudomonas aeruginosa PA14 PA5002 harboring mutation in hypothetical protein by Etest method; assay type: functional; procedure, shortened: as §2
Pseudomonas aeruginosa [21] = test: Antimicrobial activity against Pseudomonas aeruginosa PA14 PA5003 harboring mutation in conserved hypothetical protein by Etest method; assay type: functional; procedure, shortened: as §2
Pseudomonas aeruginosa [22] = test: Antimicrobial activity against Pseudomonas aeruginosa PA14 PA5000 harboring wapR mutant gene by Etest method; assay type: functional; procedure, shortened: as §2
Pseudomonas aeruginosa [23] = test: Antimicrobial activity against Pseudomonas aeruginosa PA14 PA2970 harboring rpmF mutant gene by Etest method; assay type: functional; procedure, shortened: as §1
Pseudomonas aeruginosa [24] = test: Antimicrobial activity against Pseudomonas aeruginosa PA14 PA14_07490/07510 harboring mutation in intergenic region by Etest method; assay type: functional; procedure, shortened: as §1
Pseudomonas aeruginosa [25] = test: Antimicrobial activity against Pseudomonas aeruginosa PA14 PA0766 harboring mucD mutant gene by Etest method; assay type: functional; procedure, shortened: as §1
Pseudomonas aeruginosa [26] = test: Antimicrobial activity against Pseudomonas aeruginosa PA14 PA4753 harboring mutation in putative RNA-binding protein by Etest method; assay type: functional; procedure, shortened: as §2
Pseudomonas aeruginosa [27] = test: Antimicrobial activity against Pseudomonas aeruginosa PA14 PA3704 harboring wspE mutant gene by Etest method; assay type: functional; procedure, shortened: as §2
Pseudomonas aeruginosa [28] = test: Antimicrobial activity against Pseudomonas aeruginosa PA14 PA4005 harboring mutation in conserved hypothetical protein by Etest method; assay type: functional; procedure, shortened: as §2
Pseudomonas aeruginosa [29] = test: Antimicrobial activity against Pseudomonas aeruginosa PA14 PA4088 harboring mutation in putative aminotransferase by Etest method; assay type: functional; procedure, shortened: as §2
Pseudomonas aeruginosa [30] = test: Antimicrobial activity against Pseudomonas aeruginosa PA14 PA0770 harboring rnc mutant gene by Etest method; assay type: functional; procedure, shortened: as §1
Pseudomonas aeruginosa [31] = test: Antimicrobial activity against Pseudomonas aeruginosa PA14 PA14_43090 harboring mutation in hypothetical protein by Etest method; assay type: functional; procedure, shortened: as §1
Pseudomonas aeruginosa [32] = test: Antimicrobial activity against Pseudomonas aeruginosa PA14 PA3800 harboring mutation in conserved hypothetical protein by Etest method; assay type: functional; procedure, shortened: as §2
Pseudomonas aeruginosa [33] = test: Antimicrobial activity against Pseudomonas aeruginosa PA14 PA3649 harboring mutation in putative membrane-associated zinc metalloprotease by Etest method; assay type: functional; procedure, shortened: as §2
[34] = test system: Pseudomonas aeruginosa PAO1; test: Activity of Beta-lactamase in Pseudomonas aeruginosa PAO1 PA3047 harboring dacB mutant gene assessed as nitrocefin hydrolysis per mg of protein by spectrophotometry; procedure, shortened: as §3
Pseudomonas aeruginosa [35] = test: Antimicrobial activity against Pseudomonas aeruginosa PA14 PA3589 harboring mutation in acetyl-coenzyme A (CoA) acetyltransferase (thiolase) by Etest method; assay type: functional; procedure, shortened: as §2
Pseudomonas aeruginosa [36] = test: Antimicrobial activity against Pseudomonas aeruginosa PA14 PA2023 harboring galU mutant gene by Etest method; assay type: functional; procedure, shortened: as §1
Pseudomonas aeruginosa [37] = test: Antimicrobial activity against Pseudomonas aeruginosa PA14 PA0764 harboring mucB mutant gene by Etest method; assay type: functional; procedure, shortened: as §1
Pseudomonas aeruginosa [38] = test: Antimicrobial activity against Pseudomonas aeruginosa PA14 PA1483 harboring cycH mutant gene by Etest method; assay type: functional; procedure, shortened: as §1
Pseudomonas aeruginosa [39] = test: Antimicrobial activity against Pseudomonas aeruginosa PA14 PA14_23430 harboring mutation in putative heparinase by Etest method; assay type: functional; procedure, shortened: as §1
Pseudomonas aeruginosa [40] = test: Antimicrobial activity against Pseudomonas aeruginosa PA14 PA4109 harboring ampR mutant gene by Etest method; assay type: functional; procedure, shortened: as §2

CC(C)(O/N=C(\C(=O)N[C@@H]1C(=O)N2C(C(=O)[O-])=C(C[n+]3ccccc3)CS[C@H]12)c1csc(N)n1)C(=O)O [CEFTAZIDIME]
MIC (Pseudomonas aeruginosa [1]): 2 mg/L (≈ 3.66 µM) | MIC (Pseudomonas aeruginosa [2]): 1.5 mg/L (≈ 2.74 µM) | MIC (Pseudomonas aeruginosa [3]): 2 mg/L (≈ 3.66 µM) | MIC (Pseudomonas aeruginosa [4]): 0.5 mg/L (≈ 0.915 µM) | MIC (Pseudomonas aeruginosa [5]): 0.5 mg/L (≈ 0.915 µM) | Activity [6]: 7.3 nmol/min | Activity [7]: 168 nmol/min | MIC (Pseudomonas aeruginosa [8]): 0.75 mg/L (≈ 1.37 µM) | Activity [9]: 6.9 nmol/min | MIC (Pseudomonas aeruginosa [10]): 1.5 mg/L (≈ 2.74 µM) | Activity [11]: 31 nmol/min | MIC (Pseudomonas aeruginosa [12]): 2 mg/L (≈ 3.66 µM) | Activity [13]: 74 nmol/min | Activity [14]: 4.9 nmol/min | Activity [15]: 257 nmol/min | MIC (Pseudomonas aeruginosa [16]): 1.5 mg/L (≈ 2.74 µM) | MIC (Pseudomonas aeruginosa [17]): 0.75 mg/L (≈ 1.37 µM) | MIC (Pseudomonas aeruginosa [18]): 1.5 mg/L (≈ 2.74 µM) | MIC (Pseudomonas aeruginosa [19]): 0.5 mg/L (≈ 0.915 µM) | MIC (Pseudomonas aeruginosa [20]): 1.5 mg/L (≈ 2.74 µM) | MIC (Pseudomonas aeruginosa [21]): 3 mg/L (≈ 5.49 µM) | MIC (Pseudomonas aeruginosa [22]): 4 mg/L (≈ 7.32 µM) | MIC (Pseudomonas aeruginosa [23]): 0.5 mg/L (≈ 0.915 µM) | MIC (Pseudomonas aeruginosa [24]): 0.5 mg/L (≈ 0.915 µM) | MIC (Pseudomonas aeruginosa [25]): 0.38 mg/L (≈ 0.695 µM) | MIC (Pseudomonas aeruginosa [26]): 0.25 mg/L (≈ 0.457 µM) | MIC (Pseudomonas aeruginosa [27]): 2 mg/L (≈ 3.66 µM) | MIC (Pseudomonas aeruginosa [28]): 0.75 mg/L (≈ 1.37 µM) | MIC (Pseudomonas aeruginosa [29]): 0.25 mg/L (≈ 0.457 µM) | MIC (Pseudomonas aeruginosa [30]): 0.5 mg/L (≈ 0.915 µM) | MIC (Pseudomonas aeruginosa [31]): 2 mg/L (≈ 3.66 µM) | MIC (Pseudomonas aeruginosa [32]): 0.25 mg/L (≈ 0.457 µM) | MIC (Pseudomonas aeruginosa [33]): 0.5 mg/L (≈ 0.915 µM) | Activity [34]: 274 nmol/min | MIC (Pseudomonas aeruginosa [35]): 2 mg/L (≈ 3.66 µM) | MIC (Pseudomonas aeruginosa [36]): 3 mg/L (≈ 5.49 µM) | MIC (Pseudomonas aeruginosa [37]): 0.75 mg/L (≈ 1.37 µM) | MIC (Pseudomonas aeruginosa [38]): 0.5 mg/L (≈ 0.915 µM) | MIC (Pseudomonas aeruginosa [39]): 2 mg/L (≈ 3.66 µM) | MIC (Pseudomonas aeruginosa [40]): 4 mg/L (≈ 7.32 µM)
